Series [1] concerns the target T1, Cytochrome b-c1 complex subunit 7 (Homo sapiens, UniProt P14927).
T1 sequence (P14927 whole entry): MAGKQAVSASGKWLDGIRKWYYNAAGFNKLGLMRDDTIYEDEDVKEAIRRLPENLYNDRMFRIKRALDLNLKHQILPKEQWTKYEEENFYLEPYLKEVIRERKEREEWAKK
Description: Modulation of UQCRB in human HepG2 cells assessed as inhibition of HIF-1alpha for 4 hrs under 1%O2 by Western blot analysis. The format is cell-based. The procedure, abridged: (§1)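 HepG2 cells pretreated with compound for 30 min, then exposed to 1% O₂ for 4 h. HIF-1α and tubulin measured by Western blot and quantified by densitometry.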
On the technique in general: In western blotting, separated proteins are transferred to a membrane and probed.

Series [2] relates to Chorioallantoic membrane. Description: Antiangiogenic activity in chicken chorioallantoic membrane assessed as inhibition of blood vessel formation (reference value: 23%). In kind it is functional, cell membranes. To be noted: Gallus gallus, dose or concentration not given here. The procedure, abridged:
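Fertilized chick eggs held at 37 °C in a humidified incubator; about 2 mL albumin withdrawn on day 3. Compound-loaded Thermanox coverslips placed on the CAM of 4.5-day embryos; retinoic acid served as positive control. Result given as percent positive eggs of eggs tested.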

A short description of series [3]: Thermodynamic solubility in H2O by HPLC. In kind it is physicochemical. Conditions: water; read-out: Therm_solubility.
The nature of series [4]: Thermodynamic solubility in PBS by HPLC. Conditions: read-out: Therm_solubility. In kind it is physicochemical.
Series [5] relates to Mus musculus. Description: Toxicity in human U87MG cells implanted into Balb C mouse assessed as body weight loss at 20 mg/kg, ip every other day measured on day 18. Further details: dose 20 mg/kg, route intraperitoneal. Conditions: in vivo. In kind it is organism-based, U-87MG ATCC. The gist of the method:
(§2)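 Female athymic Balb C nu/nu mice, 4 weeks old, implanted subcutaneously in the dorsal flank with 5 × 10⁶ U87MG cells in PBS/Matrigel (1:1). At palpable tumors (50−100 mm³), randomized into two groups (n = 8). Dosed intraperitoneally with vehicle or 20 mg/kg every other day. Tumor volume and body weight followed over 17 days.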

Series [6] is described as follows: Antitumor activity against human U87MG cells assessed as inhibition of cell growth after 72 hrs by MTT assay. Conditions: U-87 MG. In kind it is functional, cell-based, U-87MG ATCC.
In series [7] the target is T2, Cytochrome b-c1 complex subunit 7 (Homo sapiens) (UniProt P14927).
T2 sequence (whole entry): T1 sequence (P14927 whole entry)
Description: Displacement of biotin-labeled terpestacin from UQCRB (unknown origin) by surface plasmon resonance. To be noted: concentration not given here. The procedure, abridged:
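Biotin (control) and biotinylated terpestacin immobilized on a streptavidin sensor chip. Competitor (25 μM) incubated with purified UQCRB (25 μM) in pH 7.4 buffer (10 mM HEPES, 150 mM NaCl, 3 mM EDTA). Complexes injected at 30 μL/min; chip regenerated with 50 mM NaOH. Binding taken as resonance on biotinylated terpestacin minus resonance on biotin.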
(Surface plasmon resonance follows binding to a sensor surface in real time, without labels.)

In series [8] the target is T2, Cytochrome b-c1 complex subunit 7 (Homo sapiens). Description: Binding affinity to UQCRB in human HepG2 cells assessed as inhibition of hypoxia-induced mitochondrial ROS generation under 1%O2 for 10 mins after 30 mins by MitoSOX Red fluorescence assay. In kind it is cell-based. The procedure, abridged:
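HepG2 cells pretreated with compound for 30 min, then held at 1% O₂ for 10 min. Loaded with MitoSOX Red (5 μM) for 10 min, lysed and centrifuged. Fluorescence of protein-normalized supernatant read at ex 510 / em 580 nm. Mean ± SE of three independent experiments.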

Series [9] shares this target. Description: Modulation of UQCRB in human HepG2 cells assessed as inhibition of HIF-1alpha accumulation at 1 to 10 uM for 4 hrs under 1%O2 by Western blot analysis. In kind it is cell-based. The procedure, abridged:
as §1

Series [10] deals with HepG2. Nature of the series: Inhibition of hypoxia-induced VEGF expression in human HepG2 cells at 1 to 5 uM for 30 mins followed by 1%O2 for 16 hrs by ELISA. The format is functional, cell-based. The gist of the method:
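HepG2 cells pretreated with compound for 30 min, then exposed to 1% O₂ for 16 h. VEGF protein in culture supernatant measured by VEGF-specific ELISA. Mean ± SE of three independent experiments.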
Background: ELISA stands for enzyme-linked immunosorbent assay.

Series [11] deals with HUVEC. Description: Antiangiogenic activity in HUVEC assessed as inhibition of VEGF-induced invasion by Transwell chyamber system. To be noted: Homo sapiens. In kind it is functional, cell-based. The procedure, abridged: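 HUVECs serum-starved, then stimulated with VEGF with or without compound. Invasion measured in Transwell chambers with 8.0 μm pore polycarbonate filter inserts; invaded cells counted by light microscope at 100×. Basal invasiveness of HUVECs in serum-free medium normalized to 100%. Mean ± SE of three independent experiments.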

In series [12] the test system is HUVEC. Description: Antiangiogenic activity in HUVEC assessed as inhibition of VEGF-induced tube formation by optical microscopy. The format is functional, cell-based. Conditions: Homo sapiens. The gist of the method: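 Serum-starved HUVECs on Matrigel, VEGF-stimulated with or without compound. Connected cells counted in random fields at 100× and divided by total cells in the same field. Basal tube formation in serum-free medium normalized to 100%. Mean ± SE of three independent experiments.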

In series [13] the test system is U-87MG ATCC. Nature of the series: Antitumor activity against human U87MG cells implanted into Balb C mouse assessed as inhibition of tumor growth at 20 mg/kg, ip every other day measured on day 18. In kind it is functional, organism-based. Set-up: dose 20 mg/kg. The gist of the method: as §2
The subject of series [14] is U-87MG ATCC. Nature of the series: Antitumor activity against human U87MG cells implanted into Balb C mouse assessed as CD31 expression in tumor at 20 mg/kg, ip every other day measured on day 18 by immunohistochemical staining. In kind it is functional, organism-based. Set-up: dose 20 mg/kg. The procedure, abridged: (§3)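 Paraffin tumor sections (4 μm) incubated overnight at 4 °C with anti-CD31, anti-HIF-1α or anti-VEGF antibodies. Then FITC- or Alexa-conjugated secondary antibodies for 45 min at room temperature, with DAPI counterstain.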

Series [15] concerns U-87MG ATCC. Description: Antitumor activity against human U87MG cells implanted into Balb C mouse assessed as HIF1alpha expression in tumor at 20 mg/kg, ip every other day measured on day 18 by immunohistochemical staining. In kind it is functional, organism-based. Further details: dose 20 mg/kg. The gist of the method: as §3
Series [16] deals with U-87MG ATCC. Nature of the series: Antitumor activity against human U87MG cells implanted into Balb C mouse assessed as VEGF expression in tumor at 20 mg/kg, ip every other day measured on day 18 by immunohistochemical staining. The format is functional, organism-based. Further details: dose 20 mg/kg. The gist of the method:
as §3

The subject of series [17] is U-87MG ATCC. Nature of the series: Antitumor activity against human U87MG cells implanted into Balb C mouse assessed as decrease in microvessel density at 20 mg/kg, ip every other day measured on day 18. In kind it is functional, organism-based. Further details: dose 20 mg/kg.
Series [18] has as its system HepG2. Description: Cytotoxicity against human HepG2 cells assessed as effect on cell viability at 1 to 20 uM after 72 hrs by MTT assay. In kind it is cell-based. To be noted: hepg2, 72 h.
Series [19] relates to Chorioallantoic membrane. Nature of the series: Toxicity in chicken chorioallantoic membrane assessed as induction of rupture of pre-existing vessels. To be noted: in vivo. In kind it is cell membranes, Gallus gallus.
Series [20] has as its system HUVEC. Nature of the series: Toxicity in HUVEC assessed as reduction in cell viability by trypan blue staining method. The format is cell-based. To be noted: human. The procedure, abridged:
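HUVECs tested by trypan blue staining, run in parallel with the VEGF-stimulated invasion and tube formation assays at the same concentrations.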

Converted amounts (≈) assume the structure as drawn. The source made the active and inactive calls. The calls are words filed in the database; no cut-off is given here. Some results are limits rather than exact numbers.

Consider `CC(C)(C)c1ccc(S(=O)(=O)Nc2cccc(O)c2)cc1`, for which the IC50 (in general, the midpoint of a concentration-inhibition curve) in series [1] was determined as 8 µM.
Same read-out and setting: then `O=S(=O)(Nc1ccc(O)cc1)c1ccc2ccccc2c1`, with above 20 µM; and `O=S(=O)(Nc1cccc2c(O)cccc12)c1ccc(-c2ccccc2)cc1`, with above 20 µM.
On the same count and under the same terms, then `O=S(=O)(Nc1ccc(O)c(Cl)c1)c1ccc(-c2ccccc2)cc1`, with above 20 µM; and `O=S(=O)(Nc1ccc(O)c2ccccc12)c1ccc(-c2ccccc2)cc1`, with above 20 µM.
On the same count and under the same terms, the value for `O=S(=O)(Nc1cccc2ccc(O)cc12)c1ccc(-c2ccccc2)cc1` was above 20 µM.
As to `Cc1ccc(S(=O)(=O)Nc2ccc(O)cc2)cc1`, the IC50 in series [1] is above 20 µM.
In the case of `CC1=C(/C=C/C(C)=C/C=C/C(C)=C/C(=O)O)C(C)(C)CCC1`, the inhibition (in general, the percentage by which the read-out fell short of the control) in [2] was 67%.
On to `O=C(O)c1cc(NS(=O)(=O)c2ccc(-c3ccccc3)cc2)ccc1O`, for which, in [1], the IC50 is above 20 µM.
Regarding `O=S(=O)(Nc1ccc([O-])cc1)c1ccc(-c2ccccc2)cc1.[K+]`, the solubility thermodynamic is above 500 µg/mL in [3] and 108 µg/mL in [4]. Besides, the IC50 was 5 µM in [1] and 12.5 µM in [6]. The Activity result in series [5] was “Non-toxic”.
With `CCc1ccc(S(=O)(=O)Nc2ccc(O)cc2)cc1`, in [1], the IC50 is above 20 µM.
In the case of `O=S(=O)(Nc1ccc(O)cc1)c1ccc(-c2ccccc2)cc1` [listing 1 of 2 here], the inhibition is 40% in series [7]; “Dose-dependent effect” in series [8]; “Dose-dependent effect” in series [11]; “Dose-dependent effect” in series [12]; 69% in series [2]. The inhibition entry in series [9], in [10], in [13], in [14], in [15] and in series [16] was “Active” each time. For the same molecule, in [17], the inhibition entry was “Active”.
Turning to `CC(C)(C)c1ccc(S(=O)(=O)Nc2ccc(O)c3ncccc23)cc1`, in series [1], the IC50 stood at 20 µM. Also, the solubility thermodynamic in series [4] came to 12.8 µg/mL (≈ 36 µM).
With `O=S(=O)(Nc1ccc(O)c(F)c1)c1ccc(-c2ccccc2)cc1`, the concentration for half-maximal inhibition (IC50) in series [1] is above 20 µM.
`CC(C)(C)c1ccc(S(=O)(=O)Nc2ccccc2O)cc1`: in series [1], the IC50 was found to be 8 µM.
The same measure, in the same setting: then `CC(C)(C)c1ccc(S(=O)(=O)Nc2ccc(O)c3ccccc23)cc1`, with above 20 µM.
With `O=S(=O)(Nc1ccc(O)c2ncccc12)c1ccc(-c2ccccc2)cc1`, the IC50 in [1] is 20 µM. Besides, the solubility thermodynamic in series [4] came to 7.26 µg/mL (≈ 19.3 µM).
Turning to `O=S(=O)(Nc1ccc(O)cc1)c1cccc2cccnc12`, in series [1], the IC50 is above 20 µM.
Regarding `CC(C)(C)c1ccc(S(=O)(=O)Nc2ccc(O)cc2)cc1`, the IC50 in series [1] was 5 µM. The inhibition in [7] is 40%; in series [8], “Dose-dependent effect”; in series [11] it was “Dose-dependent effect”; in series [12] it was “Dose-dependent effect”; in series [2], 65%. Besides, the solubility thermodynamic in series [4] was determined as 26.7 µg/mL (≈ 87.6 µM). In addition, the inhibition result in series [9] and in series [10] was “Active” throughout. In addition, the Activity entry in series [18], in series [19] and in [20] was “Non-toxic” in each case.
`O=S(=O)(Nc1ccc(O)cc1)c1ccc(-c2ccccc2)cc1` [listing 2 of 2 here]: the solubility thermodynamic in series [3] and in series [4] was below 2.06 µg/mL in each case. Besides, the IC50 in [1] is 2.5 µM. Further, the Activity entry in series [18], in [19] and in [20] was “Non-toxic” throughout.

The record behind these values is ChEMBL document CHEMBL3351356, “Development of a novel class of mitochondrial ubiquinol-cytochrome c reductase binding protein (UQCRB) modulators as promising antiangiogenic leads” (J Med Chem, 2014).
